# KCNQ1 block – inhibitors of human KCNQ1 potassium channel; P51787; CHO-K1 KCNQ1, FluxOR thallium flux fluorescence; hits give high values; B-score at 10 µM; actives 1.3% (n = 310,000);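 active means compounds whose thallium flux B-score, printed positive for inhibition, exceeds three library SD while starting fluorescence stays within three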;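 further: channel opened by potassium depolarization with thallium stimulus after 20 min compound exposure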
# Target sequence (P51787 whole entry, looked up): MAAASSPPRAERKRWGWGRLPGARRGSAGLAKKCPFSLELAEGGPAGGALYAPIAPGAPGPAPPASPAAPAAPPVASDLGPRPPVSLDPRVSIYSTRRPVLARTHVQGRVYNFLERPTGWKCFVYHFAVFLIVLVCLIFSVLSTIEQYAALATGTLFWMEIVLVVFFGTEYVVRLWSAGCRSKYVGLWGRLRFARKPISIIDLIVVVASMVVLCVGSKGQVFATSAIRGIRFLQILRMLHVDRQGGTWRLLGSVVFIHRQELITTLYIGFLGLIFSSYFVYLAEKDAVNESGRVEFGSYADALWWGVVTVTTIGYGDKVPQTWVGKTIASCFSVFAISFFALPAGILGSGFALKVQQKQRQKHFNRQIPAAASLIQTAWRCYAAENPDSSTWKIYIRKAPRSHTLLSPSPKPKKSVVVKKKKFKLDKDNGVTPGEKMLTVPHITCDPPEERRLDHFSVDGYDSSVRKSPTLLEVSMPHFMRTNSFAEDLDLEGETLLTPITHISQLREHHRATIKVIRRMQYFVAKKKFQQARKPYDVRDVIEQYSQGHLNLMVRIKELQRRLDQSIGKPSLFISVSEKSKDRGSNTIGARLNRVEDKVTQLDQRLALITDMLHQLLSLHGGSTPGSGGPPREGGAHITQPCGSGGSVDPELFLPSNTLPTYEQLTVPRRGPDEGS
# hERG rescue – shields human hERG channel from block by proarrhythmic agents | AID 1511 | actives 0.51% (n = 310,000) | Q12809 | CHO-hERG, FluxOR thallium flux, dofetilide IC70 present | activation (rescue from dofetilide block), less the hit threshold, % at 10 µM;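 active means activation above the mean of controls blocked by dofetilide plus 5 SD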;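 further: thallium influx through hERG after potassium depolarization seen as dye fluorescence rise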
# KCNK3 inh – human KCNK3 channel inhibition, primary screen; O14649; CHO-KCNK3 thallium flux, FluxOR fluorescence; hits give low values; B-score at 10 µM; actives 0.84% (n = 340,000);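 active means B-score under library mean minus 4 SD, starting fluorescence ratio at most library mean plus 5 SD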;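 further: more negative B-score means stronger inhibition of thallium flux through KCNK3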
# KCNK9 inh – inhibitors of human KCNK9 two-pore domain potassium channel; B-score at 10 µM; actives 1.2% (n = 310,000); Q9NPC2; AID 488922; HEK293 KCNK9, FluxOR thallium flux fluorescence; hits give low values;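 active means ratio B-score over 3 SD below the library mean, with starting fluorescence within 5 SD of its mean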;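 further: negative B-score means less thallium flux so channel inhibition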
# KCNQ1 pot – potentiates or activates the human KCNQ1 potassium channel | actives 0.35% (n = 310,000) | B-score at 10 µM | CHO-K1 KCNQ1, thallium flux FluxOR fluorescence; hits give high values;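 active means fluorescence ratio B-score, a plate-corrected score, at least three library SD, with initial intensity B-score within 5 SD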
#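 Schedule – 37 °C overnight plating, 90-min dark dye load, 20-min compound pretreatment · System – stable KCNQ1 CHO-K1 line · Probe or stimulus – thallium- and potassium-containing depolarizing buffer · Measured by – kinetic FluxOR fluorescence, 10 s baseline plus 110 s post-stimulus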
# Cl transport mod – modulates chloride dependent transport by human KCC2; Q9H2X9; KCC2 cells, thallium flux FluoZin-2 fluorescence; B-score of Tl+ flux slope (higher = more flux/activation; lower = inhibition) at 10 µM; actives 2.2% (n = 190,000); AID 1456;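 active means thallium flux slope and its plate-corrected score both differing from the plate sample mean at a set confidence after two filtering rounds, in either direction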;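 further: slope of fluorescence scaled to starting intensity during 10 to 20 s after thallium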
# A number is an active result; . = inactive; / = no result shown. A selection: hits, their analogues and other compounds. The true share with any hit is near 4.1%.
SMILES,KCNQ1 block,hERG rescue,KCNK3 inh,KCNK9 inh,KCNQ1 pot,Cl transport mod
Cc1ccc(F)c([C@H]2[C@@H]3C=CCC[C@@]3(C)C(=O)N2Cc2ccccc2)c1,8,.,.,.,.,.
CCCOc1ccc(OC(=O)c2ccc(Br)o2)cc1,.,15.5,.,.,.,.
CCOC(=O)CC(NS(=O)(=O)c1ccc2[nH]cc(C(=O)O)c(=O)c2c1)c1ccc(OCC)c(OC)c1 (stereo not given),.,.,.,.,.,/
Cc1cc(NC(=S)N(Cc2ccc(Br)cc2)Cc2ccc(C(=O)O)cc2)ccc1Cl,.,.,.,-6.84,.,.
O=C(CN1C(=O)NC2(CCCC2)C1=O)Oc1ccc2ccc(=O)oc2c1,/,/,.,/,/,/
S=C(Nc1ccccc1)Nc1cc(Cl)ccc1Oc1ccccc1,9,.,.,.,.,/
O=c1cc(O)c2ccccc2n1Cc1ccccc1F,.,.,.,.,.,.
Nc1ccc(Cl)c(S(=O)(=O)Nc2ccc(Cl)cc2)c1,.,.,.,.,.,.
COc1ccccc1N(C(=O)c1snc(C(N)=O)c1N)C(C(=O)NC1CCCC1)c1ccco1 (stereo not given),6,.,.,.,.,.
O=C(c1ccccc1)C(Nc1ccccn1)c1ccccc1 (stereo not given),.,.,.,-7,.,.
Cc1cc(C)c(CNC(=O)c2cc(C3CC3)nc3c2cnn3C(C)C)c(=O)[nH]1,/,/,.,/,/,/
O=C(NCc1nc2ncc(Br)cc2[nH]1)c1ccccc1,.,6.2,.,.,.,.
Nc1nc2c(s1)CCc1ccccc1-2,.,.,.,.,.,/
N#CC(Sc1ccccn1)c1ccc(Cl)cc1 (stereo not given),.,.,.,.,.,.
CSc1ccc(/C=N/NC(=O)c2cccs2)cc1,.,24.6,.,.,46,.
CSc1nc2c(c(=O)[nH]c(=O)n2C)n1C/C=C(\C)Cl,.,.,.,.,.,.
COc1ccccc1N1CCN(/N=C/c2cc(Br)ccc2F)CC1,9,.,.,.,.,/
S=c1nc(C2CCCCC2)[nH]c2ccccc12,.,10,.,.,22,86
CC(CC(=O)Nc1ccc(Cl)c([N+](=O)[O-])c1)c1ccccc1 (stereo not given),10,.,.,.,.,.
COc1ccccc1CN1CCN(Cc2nc(-c3ccccc3)no2)CC1,.,.,.,.,.,.
NS(=O)(=O)c1ccc(CCNC(=O)CSc2ccc3ccccc3c2)cc1,.,10.8,.,.,.,.
Cn1c(C(=O)NCCCN2CCOCC2)cc2c(=O)n(C)c3ccccc3c21,.,.,.,.,.,.
CCOc1ccccc1C=C1SC(=S)N(CC)C1=O,/,/,-9.66,/,/,/
CCOC(=O)Cn1c(S(=O)(=O)Cc2ccccc2)nc2ccccc21,.,.,.,.,.,.
COc1ccccc1C(=O)NC(=Nc1nc2ccccc2o1)NC(=O)c1ccccc1OC,.,.,.,-16.1,.,.
SMILES,KCNQ1 block,hERG rescue,KCNK3 inh,KCNK9 inh,KCNQ1 pot,Cl transport mod
CCn1nnc2cc(C(=O)N3CCC(C(=O)OC)CC3)ccc21,/,/,.,/,/,/
C/C(=N\NC(=S)NC(C)C)c1ccc(Cl)s1,.,.,.,.,.,24
O=C(CCNC(=O)c1ccco1)Nc1ccc(Cl)c(C(F)(F)F)c1,.,.,.,.,.,/
C/C(=N\NC(N)=S)c1ccc(Cl)s1,.,.,.,.,.,.
CC[C@]12c3[nH]c4ccc(Cl)cc4c3CCN1C(=O)[C@@H](CC(=O)NCCC1=CCCCC1)C[C@@H]2C(=O)N1CCN(C(=O)C2CC2)CC1,/,/,.,/,/,/
S=C(NCCc1ccccc1)N/N=C/c1ccc(Cl)cc1,.,.,.,.,.,.
COc1ccccc1N1C(=O)C2C(C(=O)c3ccccc3)=NN(c3ccc(C)cc3)C2C1=O (stereo not given),6,.,.,.,.,.
CN(C)CCCN(C(=O)c1cc2cc([N+](=O)[O-])ccc2s1)c1nc2cc3c(cc2s1)OCCO3,6,.,.,.,.,/
O=C(O)C(Cc1ccccc1)N1C(=O)c2c(Cl)c(Cl)c(Cl)c(Cl)c2C1=O (stereo not given),6,.,.,.,.,/
Cc1cc(OC(=O)c2cccc(Cl)c2)c([N+](=O)[O-])c(=O)[nH]1,.,.,.,.,.,/
Fc1cccc(C2NN=C(c3ccccc3)S2)c1 (stereo not given),.,10.5,.,.,.,26.1
COc1ccc(NC(=O)c2oc3ccccc3c2NC(=O)c2ccco2)c(OC)c1,.,.,.,-7.76,.,/
Cc1ccc(NC(=S)c2nc3ccccc3[nH]2)cc1,.,.,.,.,.,32.6
O=C(Nc1ccc(C(F)(F)F)cc1)c1ccccc1,/,/,.,/,/,/
COc1ccc(/C=C/C(=O)N2c3ccccc3Sc3ccc(C(F)(F)F)cc32)cc1,.,.,.,-7.26,.,.
CC1=CS(=O)(=O)CC1Sc1ncn[nH]1 (stereo not given),.,4.7,.,.,.,.
O=C1CCCN1CCCNS(=O)(=O)c1cccc(F)c1,.,4.9,.,.,.,.
C=CC[n+]1c(C)csc1Nc1cccc(Br)c1,.,.,.,-6.6,.,.
CC(C)(C)c1ccc(C(=O)NC(=S)Nc2nc3c(s2)CCCC3)cc1,.,28,.,.,33,12
C=CCN(c1ccccc1)S(=O)(=O)c1cccc(C(=O)OCC(=O)NCCOC)c1,.,.,.,.,.,.
O=C(N/N=C/c1ccc(-c2cccc([N+](=O)[O-])c2)o1)[C@H]1C[C@@H]1c1ccccc1,.,.,.,-10,.,.
c1ccc(CSc2snnc2-c2ccccc2)cc1,.,.,.,.,.,/
CCn1nc(C(=O)NCc2nnc3ccccn23)c2ccccc2c1=O,/,/,.,/,/,/
CC(C)c1nc(SCC(=O)Nc2ccc([N+](=O)[O-])cc2Br)n[nH]1,.,8.6,.,.,.,.
C(=C\c1ccco1)/C1=NN(c2ccccc2)C(c2ccco2)C1 (stereo not given),.,.,.,.,.,.
CN(C)S(=O)(=O)c1ccc(Cl)c(C(=O)Nc2ccccc2[N+](=O)[O-])c1,.,.,.,.,.,.
CC(C)Cn1c(SCC(=O)N(C)C2CCS(=O)(=O)C2)nc2cc(Cl)ccc2c1=O (stereo not given),.,.,.,.,.,/

# Bioassay records as filed in PubChem BioAssay.
